Measured values published in paper PMC12008863 (Journal of Translational Medicine, 2025).

Columns and labels:
fibronectin = assay: Immunohistochemistry of rat retina; assay type: in vivo, rat (Sprague–Dawley); settings: vs STZ and STZ + NC; intravitreal AAV9, 16 weeks, n = 3; Fig. 6B
In short: (§1)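 In the STZ-induced DR model in male SD rats, animals received intravitreal AAV9 (5 μL, 1 × 10^12 vg/mL, every 8 weeks; saline control; n = 8/group). At 16 weeks, eyeballs were paraffin-embedded and cut at 5 μm. Immunohistochemistry for fibronectin or PCNA followed, with relative positivity ratio quantified; n = 3.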

PCNA = assay: Immunohistochemistry of rat retina; assay type: in vivo, rat (Sprague–Dawley); settings: vs STZ and STZ + NC; intravitreal AAV9, 16 weeks, n = 3; Fig. 6C
In short: as §1

HIF-1α [1] = assay: Immunohistochemistry of rat retina; assay type: in vivo, rat (Sprague–Dawley); settings: intravitreal AAV9, 16 weeks, n = 3; Fig. 6D
In short: (§2)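 Male Sprague–Dawley rats, 6–8 weeks old, with STZ-induced diabetic retinopathy. Under intraperitoneal ketamine (80 μg/g) and xylazine (4 μg/g), rats received 5 μL intravitreal AAV9 (1 × 10^12 vg/mL) carrying the test sequence every 8 weeks; saline as control; n = 8 rats per group. At 16 weeks, eyes were paraffin-embedded, cut at 5 μm and immunostained. Relative positivity ratio scored; mean ± SD.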

VEGFA [2] = assay: Immunohistochemistry of rat retina; assay type: in vivo, rat (Sprague–Dawley); settings: intravitreal AAV9, 16 weeks, n = 3; Fig. 6E
In short: as §2

rno-miR-223-3p = assay: qPCR in rat retina; assay type: in vivo, rat (Sprague–Dawley); settings: increased by STZ; intravitreal AAV9, n = 3; Fig. 8A
STAT4 [3] = assay: Western blot of rat retinal tissue; assay type: in vivo, rat (Sprague–Dawley); settings: increased by STZ; intravitreal AAV9, n = 3; Fig. 8C
p-STAT4 [4] = assay: Western blot of rat retinal tissue; assay type: in vivo, rat (Sprague–Dawley); settings: increased by STZ; intravitreal AAV9, n = 3; Fig. 8C
FBXW7 [5] = assay: Western blot of rat retinal tissue; assay type: in vivo, rat (Sprague–Dawley); settings: decreased by STZ; intravitreal AAV9, n = 3; Fig. 8D
Notch 1 [6] = assay: Western blot of rat retinal tissue; assay type: in vivo, rat (Sprague–Dawley); settings: increased by STZ; intravitreal AAV9, n = 3; Fig. 8E
p-AKT [7] = assay: Western blot of rat retinal tissue; assay type: in vivo, rat (Sprague–Dawley); settings: increased by STZ; intravitreal AAV9, n = 3; Fig. 8F
p-mTOR [8] = assay: Western blot of rat retinal tissue; assay type: in vivo, rat (Sprague–Dawley); settings: increased by STZ; intravitreal AAV9, n = 3; Fig. 8G
HIF-1α [9] = assay: Western blot of rat retina; assay type: in vivo, rat (Sprague–Dawley); settings: intravitreal AAV9, n = 3; Fig. S13B
In short: (§3)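 STZ-diabetic male Sprague–Dawley rats (6–8 weeks) were given intravitreal AAV9 (5 μL, 1 × 10^12 vg/mL) every 8 weeks, with saline controls. Retinal protein was extracted in RIPA with protease and phosphatase inhibitors, run on 10% SDS–PAGE and transferred to PVDF. Membranes were blocked in 5% skimmed milk, probed with primary then secondary antibody, and developed by ECL.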

VEGFA [10] = assay: Western blot of rat retina; assay type: in vivo, rat (Sprague–Dawley); settings: intravitreal AAV9, n = 3; Fig. S13C
In short: as §3

hRECs [11] = assay: Cell entry and localization in hRECs; assay type: cell-based, human; settings: 1 μM, 2 h incubation, HG medium, 37 °C; confocal microscopy; Fig. 1D
In short: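 Passage-6 hRECs spent 24 h in high-glucose medium at 37 °C, then 2 h with 1 μM test peptide, TTR homotetramer or scrambled peptide. Cells were PBS-washed, fixed (4% PFA, 20 min), permeabilized (0.1% Triton X-100) and stained overnight at 4 °C with anti-hnRNPA2B1, anti-TTR or anti-His-tag. Alexa Fluor 488/594 secondaries and Hoechst 33342 were used; imaging was confocal.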

hRECs [12] = assay: EdU DNA synthesis assay; assay type: cell-based, human; settings: high glucose (25 mM), 1 μM, n = 5; Fig. 2A, B
In short: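 hRECs (passages 5–6; 3000 cells/mL) were kept in 25 mM glucose medium with 1 μM test peptide or TTR homotetramer, with low-glucose and mannitol controls. DNA synthesis was detected with an EdU labeling kit by confocal imaging, nuclei counterstained with Hoechst 33342; n = 5.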

hRECs [13] = assay: CCK-8 proliferation assay; assay type: cell-based, human; settings: 1 μM, 5 days
In short: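 hRECs (passages 5–6; 3000 cells/mL) were grown in 25 mM glucose medium with 1 μM test peptide or TTR homotetramer, with 5.5 mM glucose and mannitol osmotic controls. Proliferation was read by CCK-8 after 5 days of culture; n = 5.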

hRECs [14] = assay: Apoptosis; assay type: cell-based, human; settings: Annexin V flow cytometry; hyperglycemia; Fig. S7
In short: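 hRECs (passages 5–6) were seeded at 3000 cells/mL and grown 120 h in low-glucose (5.5 mM), high-glucose (25 mM) or low-glucose + 20 mM mannitol (osmotic control) medium. TTR homotetramer (1 μM) or test peptide (1 μM) was added to the high-glucose medium. Apoptosis was measured by FITC Annexin V staining and flow cytometry.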

hRECs [15] = assay: Wound healing assay; assay type: cell-based, human; settings: high glucose, 1 μM, 24 h, n = 5; Fig. 3B, C
In short: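 Wound-healing kit assay on hRECs (passages 5–6) in high-glucose (25 mM) phenol red-free DMEM containing 1 μM test compound. Low glucose (5.5 mM) and mannitol (20 mM) osmotic controls included. Closure followed over 24 h; n = 5; mean ± SD, one-way ANOVA with LSD post hoc test.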

hRECs [16] = assay: Tube formation assay; assay type: cell-based, human; settings: high glucose, 1 μM, basement membrane matrix, 4 h, n = 5; Fig. 3D, E
In short: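 hRECs (passages 5–6) in 25 mM glucose medium with 1 μM test peptide or TTR homotetramer, plus low-glucose and mannitol osmotic controls, were plated on basement membrane matrix. Tube formation was then assessed.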

STAT4 mRNA = assay: qPCR in hRECs; assay type: cell-based, human; settings: high glucose, 1 μM, n = 5, Fig. 4A
In short: (§4)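 hRECs (passages 5–6) cultured 120 h in high-glucose (25 mM) medium with 1 μM test compound, alongside low-glucose and mannitol osmotic controls. Total RNA extracted and measured by qPCR: STAT4 mRNA normalised to GAPDH; hsa-miR-223-3p against a cel-miR-39-3p spike-in control. n = 5; mean ± SD; one-way ANOVA with LSD test.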

hsa-miR-223-3p = assay: qPCR in hRECs; assay type: cell-based, human; settings: high glucose, 1 μM, n = 5, Fig. 4B
In short: as §4

FBXW7 mRNA = assay: qPCR in hRECs; assay type: cell-based, human; settings: high glucose, 1 μM, n = 5, Fig. 4C
In short: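 Total RNA came from hRECs grown 120 h in low-glucose, 25 mM high-glucose or mannitol control medium, with 1 μM test peptide or TTR homotetramer in high glucose. FBXW7 mRNA was quantified by qPCR with GAPDH as reference.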

STAT4 [17] = assay: Western blot in hRECs; assay type: cell-based, human; settings: high glucose (increased by HG), 1 μM, n = 3; Fig. 4D, E
In short: (§5)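 hRECs (passages 5–6; 3000 cells/mL) were cultured 120 h in 5.5 mM glucose, 25 mM glucose or mannitol control medium, with 1 μM test peptide or TTR homotetramer added to high glucose. Lysis was in RIPA with protease/phosphatase inhibitors. Lysates were resolved on 10% SDS–PAGE, transferred to PVDF, blocked in 5% milk, probed and developed by ECL.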

p-STAT4 [18] = assay: Western blot in hRECs; assay type: cell-based, human; settings: high glucose (increased by HG), 1 μM, n = 3; Fig. 4D, E
In short: as §5

FBXW7 [19] = assay: Western blot in hRECs; assay type: cell-based, human; settings: high glucose (decreased by HG), 1 μM, n = 3; Fig. 4D, F
In short: as §5

Notch 1 [20] = assay: Western blot in hRECs; assay type: cell-based, human; settings: high glucose (increased by HG), 1 μM, n = 3; Fig. 4D, G
In short: as §5

p-AKT [21] = assay: Western blot in hRECs; assay type: cell-based, human; settings: high glucose (increased by HG), 1 μM, n = 3; Fig. 4D, H
In short: as §5

p-mTOR [22] = assay: Western blot in hRECs; assay type: cell-based, human; settings: high glucose (increased by HG), 1 μM, n = 3; Fig. 4D, I
In short: as §5

VEGFA [23] = assay: Western blot in hRECs; assay type: cell-based, human; settings: high glucose (enhanced by HG), n = 3; Fig. S8A, C
[24] = Kidney and liver pathological indexes; assay type: in vivo, rat (Sprague–Dawley); settings: serum, STZ rats (raised vs normal), intravitreal AAV9
In short: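 STZ-diabetic male SD rats were given intravitreal AAV9 every 8 weeks (5 μL, 1 × 10^12 vg/mL) or saline. Serum ALT, AST and ALP activities and BUN and creatinine concentrations were measured on an automatic biochemical analyzer.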

hRECs [25] = settings: high-glucose environment; ref [33], [34]; cited from earlier work
hnRNPA2B1 = settings: ref [33], [34]; cited from earlier work

## TTR overexpression: Rat TTR (GenBank: AAH86946.1) cloned into the pAAV-MCS vector and packaged in AAV9, intravitreal
fibronectin
  fibronectin positivity ratio: lower
PCNA
  PCNA positivity ratio: lower
HIF-1α [1]
  HIF-1α level (IHC): neither THIP-4 administration nor TTR overexpression affected the levels
VEGFA [2]
  VEGFA level (IHC): neither THIP-4 administration nor TTR overexpression affected the levels
rno-miR-223-3p
  rno-miR-223-3p expression: reversed
STAT4 [3]
  STAT4 protein level: significantly reversed
p-STAT4 [4]
  p-STAT4 protein level: significantly reversed
FBXW7 [5]
  FBXW7 protein level: significantly reversed
Notch 1 [6]
  Notch 1 protein level: significantly reversed
p-AKT [7]
  p-AKT protein level: significantly reversed
p-mTOR [8]
  p-mTOR protein level: significantly reversed
HIF-1α [9]
  HIF-1α level (western blot): neither THIP-4 administration nor elevated TTR expression affected the levels
VEGFA [10]
  VEGFA level (western blot): neither THIP-4 administration nor elevated TTR expression affected the levels

## transthyretin [TTR]
hRECs [11]
  cellular localization: mainly accumulated in the nucleus and their signals overlapped with that of hnRNPA2B1
hRECs [12]
  DNA synthesis (EdU): significantly reversed this trend
hRECs [13]; high glucose (25 mM), n = 5, Fig. 2C
  proliferation (CCK-8), high glucose: significantly abrogated
hRECs [13]; low glucose (5.5 mM), Fig. S6
  proliferation (CCK-8), low glucose: neither TTR nor the THIPs inhibited hREC proliferation
hRECs [14]
  apoptosis: not significantly influenced
hRECs [15]
  wound healing: significantly inhibited the accelerated hREC healing
hRECs [16]
  tube length (tube formation): reversed by TTR and the THIPs
STAT4 mRNA
  STAT4 expression level: reversed in the presence of TTR or the THIPs
hsa-miR-223-3p
  hsa-miR-223-3p expression level: reversed in the presence of TTR or the THIPs
FBXW7 mRNA
  FBXW7 expression level: this trend was reversed
STAT4 [17]
  STAT4 protein level: significantly reversed
p-STAT4 [18]
  p-STAT4 protein level: significantly reversed
FBXW7 [19]
  FBXW7 protein level: significantly reversed
Notch 1 [20]
  Notch 1 protein level: significantly reversed
p-AKT [21]
  p-AKT protein level: significantly reversed
p-mTOR [22]
  p-mTOR protein level: significantly reversed
VEGFA [23]
  VEGFA level: neither the THIPs nor TTR could reverse this effect
[24]; Fig. S12D
  ALT activity: could not be affected by TTR or THIP-4
[24]; Fig. S12E
  AST activity: could not be affected by TTR or THIP-4
[24]; Fig. S12F
  ALP activity: could not be affected by TTR or THIP-4
hRECs [25]
  neovascularization of hRECs: inhibits the neovascularization of hRECs in a high-glucose environment
hnRNPA2B1
  level of hnRNPA2B1: could not affect the level of hnRNPA2B1
